Where two headings read alike, the source gives them in different places.
Key:
[1] = format: in vivo, human; settings: for concentration at 2 h / concentration at 4 h / concentration at 6 h / concentration at 8 h: human, plasma, oral; for Cthrough (through concentration): patient on sildenafil 40 mg tid, bosentan 125 mg bid, ritonavir-boosted PI
[2] = cited from earlier work
[3] = system: phosphodiesterase; settings: same phosphodiesterase specificity as sildenafil; cited from earlier work
[4] = cited from earlier work; remark: listed apart in the source
[5] = cited from earlier work; remark: listed apart in the source
[6] = Clinical course of the patient: hemodynamics, functional class, tolerability; format: in vivo, human
[7] = Plasma concentrations of protease inhibitors; format: in vivo, human; settings: for concentration at 2 h / concentration at 4 h / concentration at 6 h / concentration at 8 h: human, plasma, oral; for Plasma concentration, t0: t0, 8 a.m., before intake of antiretroviral dose, fosamprenavir 700 mg bid
Outline: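 Heparinized venous blood was drawn before the morning antiretroviral dose (T0) and at 2, 4, 6 and 8 h after it. Plasma was separated by centrifugation and stored at −80 °C. PI levels were measured by a validated HPLC method.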

[8] = coadministered with lopinavir/ritonavir

SMILES: CCCc1nn(C)c2c(=O)[nH]c(-c3cc(S(=O)(=O)N4CCNCC4)ccc3OCC)nc12 [N-desmethylsildenafil]
- Plasma concentrations as % of the parent drug ([1]; during the study, patient on ritonavir-boosted PI): 40-50%
- Plasma concentration, t2 ([1]; t2, 10 a.m., 2 hours after intake of sildenafil and bosentan): 58.33 ng/mL
- Plasma concentration, t4 ([1]; t4, noon, 4 hours after intake of sildenafil and bosentan): 61.85 ng/mL
- Plasma concentration, t6 ([1]; t6, 2 p.m., 6 hours after intake of sildenafil and bosentan): 140.95 ng/mL
- Plasma concentration, t8 ([1]; t8, 4 p.m., 8 hours after intake of sildenafil and bosentan): 121.35 ng/mL
- Plasma levels as % of the parent drug ([2]; metabolite relative to sildenafil): 40-50%
- Potency relative to sildenafil [3]: about half the potency

SMILES: CCCc1nn(C)c2c(=O)[nH]c(-c3cc(S(=O)(=O)N4CCN(C)CC4)ccc3OCC)nc12 [sildenafil]
- Plasma concentration versus the therapeutic range ([1]; coadministration of sildenafil and ritonavir-boosted PI): above the therapeutic range
- concentration at 2 h [1]: 925 ng/mL
- concentration at 4 h [1]: 566 ng/mL
- concentration at 6 h [1]: 1730 ng/mL
- concentration at 8 h [1]: 900 ng/mL
- Cthrough (through concentration) [1]: 276.94 ng/mL
- tmax ([2]; healthy adults, 20 mg tid, oral): approximately 1 hour
- Cmax ([2]; healthy adults, sildenafil 20 mg tid): about 145 ng/mL
- Plasma concentration at which maximal reductions in PAP and PVR were obtained [4]: ~100 ng/mL
- Increase of AUC ([5]; with ritonavir 500 mg twice daily): 11 fold
- Mean PAP ([6]; May 2012, worsening exertional dyspnea on sildenafil 20 mg tid): 47 mmHg
- Mean PAP ([6]; October 2012, after sildenafil increased to 40 mg tid, bosentan 125 mg bid): 40 mmHg
- 6-minute walking test ([6]; October 2012, sildenafil 40 mg tid, bosentan 125 mg bid): 479 m
- NYHA stage change ([6]; after introduction of sildenafil 20 mg tid): from NYHA stage III to NYHA stage II
- Mean PAP ([6]; after sildenafil 20 mg tid was added to bosentan, previously 63 mmHg): 43 mmHg
- Eye fundus examination versus baseline ([6]; during follow-up): no significant changes
- Influence on systemic blood pressure ([6]; measured regularly during the investigation): no significant influence
- Adverse reactions during follow-up ([6]; patient with raised sildenafil levels, headache, flushing, dyspepsia, priapism): did not report any adverse reactions

SMILES: COc1ccccc1Oc1c(NS(=O)(=O)c2ccc(C(C)(C)C)cc2)nc(-c2ncccn2)nc1OCCO [bosentan]
- concentration at 2 h [1]: 3370 ng/mL
- concentration at 4 h [1]: 1750 ng/mL
- concentration at 6 h [1]: 1310 ng/mL
- concentration at 8 h [1]: 1230 ng/mL
- Cthrough (through concentration) [1]: 1546.53 ng/mL
- Increase of Cmax ([5]; by steady-state sildenafil, healthy volunteers): 42%
- Increase in AUC at steady state [5, 8]: 422%
- Increase in Cmax at steady state [5, 8]: 512%

SMILES: CC(C)c1nc(CN(C)C(=O)N[C@H](C(=O)N[C@@H](Cc2ccccc2)C[C@H](O)[C@H](Cc2ccccc2)NC(=O)OCc2cncs2)C(C)C)cs1 [ritonavir]
- concentration at 2 h [7]: < 50 ng/mL
- concentration at 4 h [7]: < 50 ng/mL
- concentration at 6 h [7]: < 50 ng/mL
- concentration at 8 h [7]: < 50 ng/mL
- Plasma levels in all of the samples ([7]; ritonavir 100 mg bid, bosentan coadministered): undetectable
- Plasma concentration, t0 ([7]; ritonavir 100 mg bid): <50 ng/mL

SMILES: CC(C)CN(C[C@@H](O)[C@H](Cc1ccccc1)NC(=O)O[C@H]1CCOC1)S(=O)(=O)c1ccc(N)cc1 [amprenavir]
- concentration at 2 h [7]: 1680 ng/mL
- concentration at 4 h [7]: 3960 ng/mL
- concentration at 6 h [7]: 2170 ng/mL
- concentration at 8 h [7]: 1890 ng/mL
- Cthrough ([7]; patient on fosamprenavir 700 mg bid, ritonavir 100 mg bid): 1495 ng/mL
- Plasma levels versus therapeutic ranges ([7]; patient, therapeutic ranges from ref 16): within therapeutic ranges
- Plasma concentration, t0 ([7]; ritonavir 100 mg bid): 1495 ng/mL

— publication PMC4387373 (Infectious Disease Reports, 2015)
